Data set [1] concerns RAW264.7. The experiment in a line: Dark toxicity against mouse RAW264.7 cells assessed as reduction in cell viability up to 100 uM after 24 hrs by MTT assay. In kind it is cell-based. The following applies: raw264.7, 24 h. In a few lines:
(§1)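 RAW 264.7 cells (within 5 passages, phenol-red-free DMEM-F12K, 10% FBS) seeded at 1.0×10^4/well for 24 h, then dosed 0.08–100 μM (≤0.4% DMSO). Light arm: blue LED array (66,351 lx) 1 h, then 23 h more; dark arm kept unlit. MTT 4 h, formazan in DMSO, A560 minus A750, normalised to vehicle; 3 biological × 3 technical replicates, mean ± SEM.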

Data set [2] in a line: Solubility of the compound in DMSO at < 50 mM. Format: physicochemical.
Data set [3] can be described thus: Solubility of the compound in water at < 50 mM. In kind it is physicochemical. The note with it: buffer.
A short description of data set [4]: Solubility of the compound in PBS buffer at < 50 mM. Format: physicochemical.
Data set [5] in a line: Solubility of the compound in FBS supplemented DMEM-F12 medium at < 50 mM. Format: physicochemical.
Data set [6] in a line: Stability of the compound in DMSO incubated for >= 1 month under dark condition. In kind it is physicochemical.
Data set [7] can be described thus: Stability of the compound in water incubated for >= 1 month under dark condition. The following applies: buffer. In kind it is physicochemical.
The nature of data set [8]: Stability of the compound in PBS buffer incubated for >= 1 month under dark condition. In kind it is physicochemical.
The nature of data set [9]: Stability of the compound in FBS supplemented DMEM-F12 medium incubated for >= 1 month under dark condition.
Data set [10] concerns the target T1, Albumin (Bos taurus, UniProt P02769). In words: Binding affinity to bovine serum albumin at pH 7.4 TRIS buffer by fluorescence based Stern-Volmer plot analysis. Format: ADME. The note with it: cattle, isolated protein. In a few lines: (§2)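 Tryptophan fluorescence quench of BSA (1.4 μM) in TRIS buffer pH 7.4 at 295 K, excitation 282 nm, titrated with compound at 0–22.4 μM; data fitted by Stern-Volmer and modified Stern-Volmer plots.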

A short description of data set [11]: Drug metabolism in DMSO assessed as sodium 7-(benzoyloxy)-6-carboxynaphthalene-1-sulfonate metabolite formation at […] after 24 hrs illuminated with visible light by 1H-NMR analysis. In outline:
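Roughly 0.05 mmol compound in 5.0 mL DMSO, under air, irradiated in a photoreactor with 419 nm lamps (2,450 lx) until the lowest-energy absorption band disappeared (~24 h); photoproduct then characterised.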

Data set [12] in a line: Drug uptake in mouse RAW264.7 cells assessed as intracellular accumulation at 50 uM after 4 hrs by Hoechst 33342 staining based fluorescence inverted microscopic method. Format: ADME, cell-based. The note with it: raw264.7, 4 h. In a few lines:
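RAW 264.7 cells seeded at 1.0×10^4 cells/[…] in chamber slides, adhered 24 h, exposed to 50 μM compound (from 25 mM DMSO stock; 0.4% DMSO final) 4 h with minimal light; Hoechst 33342 15 min, three PBS washes; imaged at 20x, blue channel ex 310–390/em 420–470 nm.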

Data set [13] in a line: Drug uptake in mouse RAW264.7 cells assessed as extracellular accumulation at 50 uM incubated for 4 hrs under dark condition followed by compound washout by Hoechst 33342 staining based fluorescence inverted microscopic method. Format: ADME, cell-based. The note with it: raw264.7, 4 h. In outline:
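After 4 h dark incubation of RAW 264.7 cells with 50 μM compound, cells washed with medium containing 10% FBS; pooled washes read by fluorescence (ex 410 nm, slit 3.0 nm) against a 50 μM standard.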

Data set [14] can be described thus: Drug metabolism in mouse RAW264.7 cells assessed as CO release at 50 uM incubated 4 hrs prior to compound washout followed by 1-Ac addition for 30 mins and subsequent 460 nm LED light illumination for 1 hr by Hoechst 33342 dye based fluorescence assay. Format: ADME, cell-based. The following applies: raw264.7, 4 h. In a few lines:
(§3)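 RAW 264.7 cells on chamber slides given 50 μM compound 4 h, then washed 3x with plain medium or left unwashed; Nile red CO sensor 1-Ac 5 μM final (0.2% DMSO) 30 min; blue LED (66,351 lx, 2 cm) 1 h at 37 °C, then 1 h dark at 37 °C; Hoechst 33342 stain; red channel ex 550–600/em 598–660 nm.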

Data set [15] can be described thus: Drug metabolism in mouse RAW264.7 cells assessed as CO release at 50 uM preincubated 4 hrs followed by 1-Ac addition for 30 mins and subsequent 460 nm LED light illumination for 1 hr by Hoechst 33342 dye based fluorescence assay. In kind it is ADME, cell-based. The note with it: raw264.7, 50 µM. In outline:
as §3

For data set [16], the system named is RAW264.7. In words: Cytotoxicity against mouse RAW264.7 cells assessed as reduction in cell viability up to 100 uM incubated for 1 hr under 460 nm LED light illumination and measured after 23 hrs by MTT assay. The note with it: raw264.7, 1 h. In kind it is cell-based. In a few lines:
as §1

The subject of data set [17] is RAW264.7. In words: Antiinflammatory activity in mouse RAW264.7 cells assessed as reduction in LPS-induced TNF-alpha level up to 1 uM incubated for 4 hrs prior to 460 nm LED light illumination for 1 hr followed by 6 hrs incubation under dark condition and subsequent LPS-stimulation and measured after 1 hr by ELISA. Format: functional, cell-based. In a few lines: (§4)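 RAW 264.7 cells seeded at 1.0×10^4/well, 24 h; compound 0.04–50 μM (0.4% DMSO vehicle) for 4 h without light; one plate then given blue LED (66,351 lx) 1 h at 37 °C. Both plates held 6 h dark at 37 °C, then E. coli O127:B8 LPS 1 μg/mL final for 1 h; supernatant TNF-α by mouse ELISA; 3 experiments, 2 technical replicates, mean ± SEM.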
(In general: In an ELISA, binding on a coated surface is turned into a signal by an enzyme label.)

The test system of data set [18] is RAW264.7. In words: Antiinflammatory activity in mouse RAW264.7 cells assessed as reduction in LPS-induced TNF-alpha expression at up to 50 uM preincubated for 4 hrs followed by 6 hrs incubation under dark condition and subsequent LPS-stimulation and measured after 1 hr by ELISA. In kind it is functional, cell-based. In a few lines:
as §4

Data set [19] can be described thus: Absorption property of the compound in DMSO assessed as minimum absorption wavelength at 100 uM. In kind it is physicochemical.
A short description of data set [20]: Emission property of the compound in DMSO assessed as excited state emission wavelength at 100 uM. Format: physicochemical.
Data set [21] is described as follows: Emission property of the compound in DMSO assessed as tautomeric state emission wavelength at 100 uM. Format: physicochemical.
A short description of data set [22]: Absorption property of the compound in pH 7.4 PBS buffer assessed as absorption wavelength at 100 uM. Format: physicochemical. The note with it: pH 7.4, 100 µM.
Data set [23] is described as follows: Absorption property of the compound in water assessed as absorption wavelength at 100 uM. In kind it is physicochemical. The note with it: buffer.
The nature of data set [24]: Absorption property of the compound in 10% FBS supplemented DMEM-F12 medium assessed as absorption wavelength at 100 uM. In kind it is physicochemical.
Data set [25] in a line: Emission property of the compound in pH 7.4 PBS buffer assessed as excited state emission wavelength at 100 uM. In kind it is physicochemical. The following applies: pH 7.4, 100 µM.
Data set [26] in a line: Emission property of the compound in water assessed as emission wavelength at 100 uM. In kind it is physicochemical. The following applies: buffer. In outline: (§5)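 Emission spectra recorded at 0.1 mM in water, 10 mM PBS pH 7.4, or DMEM/F12K with 10% FBS; excitation 410 nm or 467 nm, slit width 3.0 nm.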
Data set [27] can be described thus: Emission property of the compound in 10% FBS supplemented DMEM-F12 medium assessed as emission wavelength at 100 uM. In kind it is physicochemical. In a few lines: as §5
For data set [28], the target named is T1, Albumin. The experiment in a line: Binding affinity to bovine serum albumin at pH 7.4 TRIS buffer at 1:1 ratio of compound to protein by fluorescence based assay. The note with it: cattle, isolated protein. Format: ADME. In a few lines: as §2
A short description of data set [29]: Emission property of the compound in 10% FBS supplemented DMEM-F12 medium assessed as excitation wavelength. Format: physicochemical.
The nature of data set [30]: Drug metabolism in DMSO assessed as CO release at 0.05 mmol incubated for 24 hrs under 419 nm light illumination.
The nature of data set [31]: Drug metabolism in DMSO assessed as sodium 7-(benzoyloxy)-6-carboxynaphthalene-1-sulfonate metabolite formation at 0.05 mmol incubated for 24 hrs under 419 nm light illumination by HSQC analysis.
Data set [32] can be described thus: Drug metabolism in DMSO assessed as sodium 7-(benzoyloxy)-6-carboxynaphthalene-1-sulfonate metabolite formation at 0.05 mmol incubated for 24 hrs under 419 nm light illumination by HMBC analysis.
Data set [33] is described as follows: Drug metabolism in DMSO assessed as sodium 7-(benzoyloxy)-6-carboxynaphthalene-1-sulfonate metabolite formation at 0.05 mmol incubated for 24 hrs under 419 nm light illumination by FTIR analysis.
The nature of data set [34]: Drug metabolism in DMSO assessed as sodium 7-(benzoyloxy)-6-carboxynaphthalene-1-sulfonate metabolite formation at 0.05 mmol incubated for 24 hrs under 419 nm light illumination by 13C-NMR analysis.
The nature of data set [35]: Drug metabolism in DMSO assessed as sodium 7-(benzoyloxy)-6-carboxynaphthalene-1-sulfonate metabolite formation at 0.05 mmol incubated for 24 hrs under 419 nm light illumination by 2D-COSY analysis.
Data set [36] in a line: Drug metabolism in DMSO assessed as sodium 7-(benzoyloxy)-6-carboxynaphthalene-1-sulfonate metabolite formation at 0.05 mmol incubated for 24 hrs under 419 nm light illumination by ESI/APCI-MS analysis.
Data set [37] has as its system RAW264.7. In words: Cytotoxicity against mouse RAW264.7 cells assessed as reduction in cell viability incubated for 1 hr under 460 nm LED light illumination and measured after 23 hrs by MTT assay. In kind it is cell-based. The note with it: for Activity: mouse, raw264.7. In a few lines: as §1
Data set [38] in a line: Absorption property of the compound in DMSO assessed as reduction in absorption wavelength at 0.05 mmol incubated for 14 hrs under 419 nm light illumination. Format: physicochemical.

Activity calls are given as the source filed them. The rule behind the calls is not given here.

T1 sequence (P02769 whole entry): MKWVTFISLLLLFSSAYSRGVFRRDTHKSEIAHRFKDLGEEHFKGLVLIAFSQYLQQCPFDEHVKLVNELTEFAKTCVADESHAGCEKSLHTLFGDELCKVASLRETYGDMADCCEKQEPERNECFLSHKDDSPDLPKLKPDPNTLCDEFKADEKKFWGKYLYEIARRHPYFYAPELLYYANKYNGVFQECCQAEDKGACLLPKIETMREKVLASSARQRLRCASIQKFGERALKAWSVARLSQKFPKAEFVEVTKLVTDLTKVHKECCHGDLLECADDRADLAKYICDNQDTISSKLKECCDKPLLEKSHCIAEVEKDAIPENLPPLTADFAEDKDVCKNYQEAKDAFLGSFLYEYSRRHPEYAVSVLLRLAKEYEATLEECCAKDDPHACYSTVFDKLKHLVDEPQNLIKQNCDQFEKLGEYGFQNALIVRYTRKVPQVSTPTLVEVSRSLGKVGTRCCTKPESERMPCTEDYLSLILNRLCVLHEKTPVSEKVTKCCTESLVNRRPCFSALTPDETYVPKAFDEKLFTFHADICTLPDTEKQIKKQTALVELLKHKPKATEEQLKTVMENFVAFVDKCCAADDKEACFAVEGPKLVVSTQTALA

Consider `O=c1c(O)c(-c2ccccc2)oc2cc3c(S(=O)(=O)[O-])cccc3cc12.[Na+]`, for which the Activity entry was “Non-Toxic” in data set [1]; “Non-Toxic” in data set [16]; 410 nm in data set [19]; 480 nm in [20]; 610 nm in [21]; 450 to 500 nm in [22]. Also, the Activity in [23] is 450 to 500 nm; in data set [24], 450 to 500 nm; in [25] it was 410 nm; in data set [26], 560 nm; in data set [27], 600 nm; in data set [28] it was “Active”. Besides, in data set [29], the Activity is given as 467 nm. For the same compound, the solubility entry in [2], in data set [3], in data set [4] and in data set [5] was “Soluble” each time. Also, the Stability result in data set [6], in data set [7], in data set [8] and in data set [9] was “Stable” each time. The compound further returned a Ka in [10] of 4.1 ×10⁵ /M. For the same compound, the Drug metabolism entry in data set [11] is “Metabolite detected”; in data set [14], “Metabolite_Detected”; in [15], “Metabolite_Detected”; in data set [30] it was “Metabolite detected”; in data set [31] it was “Metabolite detected”; in data set [32], “Metabolite detected”. Besides, the Drug metabolism entry in [33], in data set [34], in data set [35] and in [36] was “Metabolite detected” throughout. The Drug uptake entry in [12] and in data set [13] was “Not Active” each time. Also, the outcome in [17] and in [18] was Active.

For `O=C(Oc1cc2c(S(=O)(=O)O)cccc2cc1C(=O)O)c1ccccc1`, the Activity result in [37] is on record as “Non-Toxic”.

The IC50 is the point on the concentration scale where inhibition reaches its midpoint. As to `O=c1c(O)c(-c2ccccc2)oc2cc3ccccc3cc12`, the Activity entry in data set [1] is “Non-Toxic”; in data set [28], “Active”; in data set [38], “Active”. Moreover, the Ka in data set [10] came to 3.2 ×10³ /M. Further, the Drug uptake entry in data set [12] is “Active”. Further, the figures for the Drug metabolism result in data set [14] and in data set [30] were “Metabolite_Detected” and “Metabolite detected”, respectively. Moreover, the IC50 in data set [37] (Mus musculus, RAW264.7) stood at 22.4 µM. For the same compound, the result in data set [17] and in [18] was Active.

On to `O=C(Oc1cc2ccccc2cc1C(=O)O)c1ccccc1`, for which, in data set [37], the Activity result is listed as “Non-Toxic”.

(Values after ChEMBL document CHEMBL4414603, “Extracellular vs Intracellular Delivery of CO: Does It Matter for a Stable, Diffusible Gasotransmitter?” (J Med Chem, 2019).)
